This is an account of results in ChEMBL document CHEMBL4346709, “Design and Optimization Leading to an Orally Active TTK Protein Kinase Inhibitor with Robust Single Agent Efficacy” (J Med Chem, 2019).

Data set [1] has as its target Leukocyte tyrosine kinase receptor (Homo sapiens, UniProt P29376). Put plainly: Inhibition of recombinant human GST-tagged LTK cytoplasmic domain (450 to 864 residues) expressed in baculovirus expression system at 3 uM by Z'-LYTE assay relative to control. A digest of the protocol:
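Kinase selectivity panel: single-point assessment at 3 µM, n=1.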

The nature of data set [2]: Cmax in CB17 SCID mouse at 30 mg/kg, po. It is filed as ADME, organism-based. Details: dose 30 mg/kg, route oral. To be noted: in vivo. A digest of the protocol: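 Oral PK in SCID mice at 30 mg/kg. Compound is formulated either in CMCT (0.5% CMC/0.25% tween-80) or in 5% TPGS, 10% captisol, 50 mM citrate buffer, depending on compound. Cmax and AUC are measured.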
Data set [3] deals with Mitogen-activated protein kinase 9 (Homo sapiens, UniProt P45984). Nature of the data set: Inhibition of recombinant human full length His-tagged JNK2 expressed in baculovirus expression system by Z'-LYTE assay.
The target of data set [4] is Mitogen-activated protein kinase 10 (Homo sapiens, UniProt P53779). Put plainly: Inhibition of recombinant human full length N-terminal GST-tagged JNK3 expressed in baculovirus expression system by Z'-LYTE assay.
In data set [5] the target is T1, Dual specificity protein kinase TTK (Homo sapiens, UniProt P33981).
T1 sequence (P33981 whole entry): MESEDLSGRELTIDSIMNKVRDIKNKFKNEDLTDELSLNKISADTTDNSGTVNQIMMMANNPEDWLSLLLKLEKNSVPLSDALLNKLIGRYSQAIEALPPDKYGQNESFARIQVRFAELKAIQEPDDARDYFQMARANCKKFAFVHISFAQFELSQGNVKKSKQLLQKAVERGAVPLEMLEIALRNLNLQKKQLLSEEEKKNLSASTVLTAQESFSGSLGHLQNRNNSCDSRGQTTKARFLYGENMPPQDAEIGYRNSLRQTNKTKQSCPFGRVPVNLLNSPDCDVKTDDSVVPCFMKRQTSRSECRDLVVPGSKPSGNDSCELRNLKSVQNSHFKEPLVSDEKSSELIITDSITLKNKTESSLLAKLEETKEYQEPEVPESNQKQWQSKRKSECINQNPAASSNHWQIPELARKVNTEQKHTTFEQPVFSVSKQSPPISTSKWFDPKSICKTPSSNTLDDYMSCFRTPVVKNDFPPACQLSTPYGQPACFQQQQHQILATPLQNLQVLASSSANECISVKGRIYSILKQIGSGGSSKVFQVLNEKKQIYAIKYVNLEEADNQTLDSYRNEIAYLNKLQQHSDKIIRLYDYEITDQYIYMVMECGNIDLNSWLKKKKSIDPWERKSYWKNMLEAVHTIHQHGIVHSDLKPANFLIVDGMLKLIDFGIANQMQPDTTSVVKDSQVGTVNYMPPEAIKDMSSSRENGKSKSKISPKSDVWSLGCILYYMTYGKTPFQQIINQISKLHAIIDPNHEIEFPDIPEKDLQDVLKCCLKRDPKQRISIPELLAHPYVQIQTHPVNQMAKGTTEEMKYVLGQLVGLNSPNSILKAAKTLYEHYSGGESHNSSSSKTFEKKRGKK
Nature of the data set: Inhibition of TTK in human CAL51 cells assessed as decrease in phosphorylated KNL-1 T943 levels after 1 hr by Western blot analysis. The class given is cell-based. (Immunoblotting shows a protein as a band on a membrane.)

Each structure is given as a SMILES string.

Chain of Leukocyte tyrosine kinase receptor (P29376 whole entry, the tested form may be a part): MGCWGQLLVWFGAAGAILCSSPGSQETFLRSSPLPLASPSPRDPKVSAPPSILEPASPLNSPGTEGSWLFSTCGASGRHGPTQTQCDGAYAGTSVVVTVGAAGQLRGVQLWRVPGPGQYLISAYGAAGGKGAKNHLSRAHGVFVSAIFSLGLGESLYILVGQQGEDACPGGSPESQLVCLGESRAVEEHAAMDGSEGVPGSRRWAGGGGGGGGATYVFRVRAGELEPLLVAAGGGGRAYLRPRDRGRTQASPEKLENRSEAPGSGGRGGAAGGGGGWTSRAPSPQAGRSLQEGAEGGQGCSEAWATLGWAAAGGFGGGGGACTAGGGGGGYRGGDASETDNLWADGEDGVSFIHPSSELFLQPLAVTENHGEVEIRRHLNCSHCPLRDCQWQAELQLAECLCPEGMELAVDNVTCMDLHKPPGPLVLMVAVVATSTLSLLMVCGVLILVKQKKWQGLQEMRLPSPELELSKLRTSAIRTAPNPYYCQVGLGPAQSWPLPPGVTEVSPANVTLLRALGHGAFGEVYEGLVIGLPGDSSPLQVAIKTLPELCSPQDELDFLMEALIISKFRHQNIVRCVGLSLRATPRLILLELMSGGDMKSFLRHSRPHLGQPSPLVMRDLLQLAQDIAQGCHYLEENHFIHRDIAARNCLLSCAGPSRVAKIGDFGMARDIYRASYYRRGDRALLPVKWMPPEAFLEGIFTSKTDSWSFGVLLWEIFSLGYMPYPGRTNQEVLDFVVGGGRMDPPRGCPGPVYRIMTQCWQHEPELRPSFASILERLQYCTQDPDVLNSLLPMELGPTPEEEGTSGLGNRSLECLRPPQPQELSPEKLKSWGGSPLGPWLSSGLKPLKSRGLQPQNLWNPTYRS
Chain of Mitogen-activated protein kinase 9 (P45984 whole entry): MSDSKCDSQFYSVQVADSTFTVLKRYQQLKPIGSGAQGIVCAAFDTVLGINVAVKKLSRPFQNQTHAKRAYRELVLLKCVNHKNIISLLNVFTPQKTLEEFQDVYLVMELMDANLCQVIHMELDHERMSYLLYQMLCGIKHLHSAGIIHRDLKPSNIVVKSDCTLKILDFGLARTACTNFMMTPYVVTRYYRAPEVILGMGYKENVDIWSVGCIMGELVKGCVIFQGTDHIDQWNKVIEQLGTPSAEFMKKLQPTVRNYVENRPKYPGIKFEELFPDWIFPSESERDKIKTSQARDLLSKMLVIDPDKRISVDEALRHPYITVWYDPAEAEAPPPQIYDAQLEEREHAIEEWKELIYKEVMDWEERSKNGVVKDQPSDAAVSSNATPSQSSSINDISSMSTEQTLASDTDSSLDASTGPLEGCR
Chain of Mitogen-activated protein kinase 10 (P53779 whole entry): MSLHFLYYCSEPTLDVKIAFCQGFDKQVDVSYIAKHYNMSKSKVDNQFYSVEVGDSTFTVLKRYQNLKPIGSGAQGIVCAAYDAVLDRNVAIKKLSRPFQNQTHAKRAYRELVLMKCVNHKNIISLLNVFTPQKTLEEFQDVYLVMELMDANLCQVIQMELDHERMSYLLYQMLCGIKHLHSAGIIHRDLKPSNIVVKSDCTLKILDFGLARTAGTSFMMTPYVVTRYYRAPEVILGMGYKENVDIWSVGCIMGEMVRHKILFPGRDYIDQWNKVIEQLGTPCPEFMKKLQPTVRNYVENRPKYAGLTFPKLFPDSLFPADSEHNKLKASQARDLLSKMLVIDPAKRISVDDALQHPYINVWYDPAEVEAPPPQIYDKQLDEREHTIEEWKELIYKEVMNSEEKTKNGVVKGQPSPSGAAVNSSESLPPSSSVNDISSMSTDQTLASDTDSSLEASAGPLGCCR

For the compound `C[C@@H](Oc1cc(C(=O)N(C)C)ccc1Nc1nc(O[C@H]2CC[C@@](C)(O)CC2)c2c(Cl)c[nH]c2n1)C(F)(F)F`, in data set [1], the inhibition (commonly the share of the control response that was lost under treatment) was more than 80%. For the same compound, the Cmax – broadly, the peak of the concentration-time curve – in data set [2] was found to be 5.2 µM. Moreover, the IC50 (as a rule, the concentration at which inhibition is half-maximal) in data set [3] came to 0.059 nM; in data set [4], 0.107 nM; in data set [5], 30 nM.
